The source of these data is ChEMBL document CHEMBL1123068, “2-Fluoroformycin and 2-aminoformycin. Synthesis and biological activity” (J Med Chem, 1985).

The assay concerns L1210. Put plainly: Cytotoxic concentration required to reduce rate of L1210 cell proliferation after 48 hr. Type of assay: functional, cell-based. The following applies: Mus musculus, L1210, 48 h. A digest of the protocol: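 L1210 cells grown rapidly in suspension culture were exposed to a range of inhibitor concentrations, some tests with the adenosine deaminase inhibitor pentostatin added. The drop in proliferation rate versus untreated controls was found by cell counts at 24 and 48 h after addition, and IC50 was taken from this.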

In turn, `Nc1nc(N)c2[nH]nc([C@@H]3O[C@H](CO)[C@@H](O)[C@H]3O)c2n1` showed an IC50 of 31 µM.

The compound `Nc1nc(F)nc2c([C@@H]3O[C@H](CO)[C@@H](O)[C@H]3O)n[nH]c12.OC[C@H]1O[C@@H](n2cnc3c2NC=NC[C@H]3O)C[C@@H]1O` gave a 50% inhibitory concentration (IC50) of 22 µM.

For `Nc1nc(N)c2[nH]nc([C@@H]3O[C@H](CO)[C@@H](O)[C@H]3O)c2n1.OC[C@H]1O[C@@H](n2cnc3c2NC=NC[C@H]3O)C[C@@H]1O`, half-maximal inhibition (IC50) was put at 5 µM. The figure for `Nc1nc(F)nc2c([C@@H]3O[C@H](CO)[C@@H](O)[C@H]3O)n[nH]c12` is 12 µM; for `Nc1ncnc2c([C@@H]3O[C@H](CO)[C@@H](O)[C@H]3O)n[nH]c12.OC[C@H]1O[C@@H](n2cnc3c2NC=NC[C@H]3O)C[C@@H]1O` it is 0.2 µM. On to `Nc1ncnc2c([C@@H]3O[C@H](CO)[C@@H](O)[C@H]3O)[nH]nc12` [FORMYCIN], for which the concentration for half-maximal inhibition (IC50) was 1 µM.
